The target of data set [1] is Mitogen-activated protein kinase 3 (Homo sapiens) (UniProt P27361). Briefly: Inhibition of recombinant human N-terminal GST-tagged ERK1 (2 to 379 residues) expressed in Escherichia coli assessed as remaining activity at 1 uM using MBP as substrate incubated for 30 mins in presence of [gamma-33P]ATP by filter binding method relative to control. Summed up:
(§1)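 Kinase panel run robotically at 21 °C for 30 min, linear in time and enzyme. […] Compound tested at 1 or 10 µM. Activity given as percentage of incubations without compound, mean of triplicates ± S.D.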

Data set [2] addresses Mitogen-activated protein kinase 15 (Homo sapiens) (UniProt Q8TD08). Briefly: Inhibition of recombinant human N-terminal His6-tagged ERK8 (2 to 544 residues) expressed in baculovirus infected Sf21 cells assessed as remaining activity at 1 uM using MBP as substrate incubated for 30 mins in presence of [gamma-33P]ATP by filter binding method relative to control. Summed up:
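Radiometric kinase panel run robotically at room temperature (21 °C) for 30 min, linear in time and enzyme. […] Activity is expressed as percent of control without compound, from triplicate determinations ± S.D.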

For data set [3], the target named is Insulin receptor (Homo sapiens) (UniProt P06213). In words: Inhibition of recombinant human N-terminal His6-tagged IR (1001 to 1382 residues) expressed in baculovirus infected Sf21 cells assessed as remaining activity at 1 uM using KKSRGDYMTMQIG as substrate incubated for 30 mins in presence of [gamma-33P]ATP by filter binding method relative to control. Put shortly:
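Panel assays were run for 30 min at 21 °C, within the linear range for time and enzyme. […] Results are percent activity remaining relative to compound-free control, averaged from triplicate ± S.D.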

Data set [4] deals with Insulin receptor-related protein (Homo sapiens) (UniProt P14616). Briefly: Inhibition of recombinant human N-terminal His6-tagged IRR (944 to 1236 residues) expressed in baculovirus infected Sf21 cells assessed as remaining activity at 1 uM using MBP as substrate incubated for 30 mins in presence of [gamma-33P]ATP by filter binding method relative to control.
Data set [5] deals with Serine/threonine-protein kinase Chk1 (Homo sapiens) (UniProt O14757). In words: Inhibition of recombinant human N-terminal GST-tagged CHK1 (1 to 476 residues) expressed in baculovirus infected Sf21 cells assessed as remaining activity at 10 uM using CHKtide as substrate incubated for 30 mins in presence of [gamma-33P]ATP by filter binding method relative to control. Put shortly: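 Robotic radiometric panel assay, 30 min at room temperature (21 °C), with 10 mM magnesium acetate. […] Compound at 1 or 10 µM. Residual activity expressed relative to compound-free control; triplicate average ± S.D.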

In data set [6] the target is Mitogen-activated protein kinase 3 (Homo sapiens) (UniProt P27361). In words: Inhibition of recombinant human N-terminal GST-tagged ERK1 (2 to 379 residues) expressed in Escherichia coli assessed as remaining activity at 10 uM using MBP as substrate incubated for 30 mins in presence of [gamma-33P]ATP by filter binding method relative to control. Put shortly:
as §1

The test system of data set [7] is MEF. Briefly: Inhibition of mTORC2 in serum starved sin1 knockout MEF cells assessed as reduction IGF1-stimulated AKT phosphorylation at Thr308 residue at 100 to 1000 nM incubated for 20 mins by immunoblot analysis. The conditions noted are these: Mus musculus, dose 100-1000 nM. It is filed as cell-based. Summed up:
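Serum withdrawn 16 h. Inhibitor or vehicle given 30 min before stimulation with 50 ng/ml IGF-1 for 20 min. Lysed in Tris lysis buffer and immunoblotted for Akt Thr308 phosphorylation with ECL detection. Applies to HEK-293 and to wild-type, Rictor, Sin1 or mLST8 knockout MEFs. Three independent experiments.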
Background: In western blotting, separated proteins are transferred to a membrane and probed.

The target of data set [8] is T1, Mitogen-activated protein kinase; ERK1/ERK2 (Homo sapiens) (UniProt P27361+P28482). Briefly: Inhibition of ERK1/2 in serum starved/PMA-stimulated HEK293 cells assessed as reduction in RSK activity at 1 uM using crosstide as substrate incubated for 30 mins in presence of [32P]-ATP by liquid-scintillation counting method. It is filed as cell-based.
The target in data set [9] is T1, Mitogen-activated protein kinase; ERK1/ERK2 (Homo sapiens). Briefly: Inhibition of ERK1/2 in serum starved/PMA-stimulated HEK293 cells assessed as reduction in RSK phosphorylation at S227 residues at 1 uM incubated for 30 mins by immunoblot analysis. It counts as cell-based.
The subject of data set [10] is MEF. In words: Induction of cell cycle arrest in MEF cells assessed as accumulation at S phase at 3 uM incubated for 1 to 3 days by propidium iodide staining based flow cytometric analysis (reference value: 61.5 +/- 0.78%). It is filed as toxicity. The following applies: mouse, time 1-3 day.
For data set [11], the system named is MEF. Briefly: Induction of cell cycle arrest in mLST8 knockout MEF cells assessed as accumulation at G2 phase at 3 uM incubated for 1 to 3 days by propidium iodide staining based flow cytometric analysis (reference value: 14.1 +/- 0.69%). It counts as toxicity. The following applies: mouse, time 1-3 day. In general terms: A flow cytometer gives signals particle by particle.

In the next data set the target is mTORC2 (Homo sapiens) (UniProt P42345+Q6R327+Q9BVC4+Q9BPZ7). The following applies: HEK293, dose 30-1000 nM, time 30.0 min.

Structures are written as SMILES. Calls of active or inactive are those of the source. The calls are words filed in the database; no cut-off is given here.

Mitogen-activated protein kinase 3 (Homo sapiens), sequence (P27361 whole entry, the tested form may be a part): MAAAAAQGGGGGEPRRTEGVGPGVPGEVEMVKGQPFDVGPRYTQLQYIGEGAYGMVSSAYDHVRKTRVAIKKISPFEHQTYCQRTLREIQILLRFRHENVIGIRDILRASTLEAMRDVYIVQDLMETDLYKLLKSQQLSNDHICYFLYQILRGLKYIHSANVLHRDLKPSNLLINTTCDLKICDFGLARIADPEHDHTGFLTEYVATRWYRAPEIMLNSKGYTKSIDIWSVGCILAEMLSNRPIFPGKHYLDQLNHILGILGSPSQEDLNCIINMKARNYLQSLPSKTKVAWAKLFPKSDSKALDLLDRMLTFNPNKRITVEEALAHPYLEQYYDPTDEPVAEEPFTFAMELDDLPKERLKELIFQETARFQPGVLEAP
T1 sequence (P27361 whole entry, looked up): as the sequence (P27361 whole entry, the tested form may be a part) above
T1 sequence (P28482 whole entry, looked up): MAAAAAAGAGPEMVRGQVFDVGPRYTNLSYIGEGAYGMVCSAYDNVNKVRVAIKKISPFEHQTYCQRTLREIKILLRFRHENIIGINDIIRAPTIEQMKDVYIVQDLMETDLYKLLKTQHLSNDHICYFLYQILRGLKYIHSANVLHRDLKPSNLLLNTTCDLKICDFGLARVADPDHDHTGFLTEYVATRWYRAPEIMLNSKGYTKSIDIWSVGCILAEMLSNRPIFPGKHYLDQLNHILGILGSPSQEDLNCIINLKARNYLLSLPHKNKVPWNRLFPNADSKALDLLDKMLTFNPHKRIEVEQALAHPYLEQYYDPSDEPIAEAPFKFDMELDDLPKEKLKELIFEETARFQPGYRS
Insulin receptor-related protein (Homo sapiens), sequence (P14616 27-742 limits assumed): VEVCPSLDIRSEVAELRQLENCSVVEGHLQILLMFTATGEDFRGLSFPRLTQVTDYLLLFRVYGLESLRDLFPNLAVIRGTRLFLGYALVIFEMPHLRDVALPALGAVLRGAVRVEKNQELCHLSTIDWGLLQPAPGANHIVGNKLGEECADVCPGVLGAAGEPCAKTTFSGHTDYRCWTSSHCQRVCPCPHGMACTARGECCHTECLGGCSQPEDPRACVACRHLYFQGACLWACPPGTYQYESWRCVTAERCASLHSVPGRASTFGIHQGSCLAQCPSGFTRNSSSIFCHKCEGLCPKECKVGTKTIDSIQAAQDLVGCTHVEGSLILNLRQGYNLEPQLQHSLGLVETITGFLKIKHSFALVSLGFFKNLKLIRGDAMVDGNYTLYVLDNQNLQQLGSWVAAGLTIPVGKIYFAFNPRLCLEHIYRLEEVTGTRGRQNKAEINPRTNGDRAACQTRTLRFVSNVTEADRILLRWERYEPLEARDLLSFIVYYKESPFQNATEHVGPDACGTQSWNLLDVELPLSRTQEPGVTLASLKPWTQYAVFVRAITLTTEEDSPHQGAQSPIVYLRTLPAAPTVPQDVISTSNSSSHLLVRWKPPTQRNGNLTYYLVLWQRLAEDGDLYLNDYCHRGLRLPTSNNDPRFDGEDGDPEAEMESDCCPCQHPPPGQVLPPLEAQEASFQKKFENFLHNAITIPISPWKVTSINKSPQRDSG
Insulin receptor-related protein (Homo sapiens), sequence (P14616 747-1297 limits assumed): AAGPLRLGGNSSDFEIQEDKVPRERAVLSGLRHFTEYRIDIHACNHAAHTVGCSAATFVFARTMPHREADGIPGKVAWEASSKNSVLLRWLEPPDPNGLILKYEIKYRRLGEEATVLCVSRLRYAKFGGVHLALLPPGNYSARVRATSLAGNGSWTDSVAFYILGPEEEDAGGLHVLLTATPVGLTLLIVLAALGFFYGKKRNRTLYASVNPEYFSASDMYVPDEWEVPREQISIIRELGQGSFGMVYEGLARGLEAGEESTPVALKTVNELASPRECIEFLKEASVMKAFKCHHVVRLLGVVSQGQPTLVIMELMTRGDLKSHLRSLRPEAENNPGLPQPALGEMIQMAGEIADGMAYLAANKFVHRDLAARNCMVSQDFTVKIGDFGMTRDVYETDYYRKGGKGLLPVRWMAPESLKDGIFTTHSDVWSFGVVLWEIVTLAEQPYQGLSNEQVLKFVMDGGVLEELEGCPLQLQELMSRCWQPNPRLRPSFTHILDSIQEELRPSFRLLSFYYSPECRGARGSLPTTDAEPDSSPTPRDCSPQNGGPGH
Insulin receptor (Homo sapiens), sequence (P06213 28-758 limits assumed): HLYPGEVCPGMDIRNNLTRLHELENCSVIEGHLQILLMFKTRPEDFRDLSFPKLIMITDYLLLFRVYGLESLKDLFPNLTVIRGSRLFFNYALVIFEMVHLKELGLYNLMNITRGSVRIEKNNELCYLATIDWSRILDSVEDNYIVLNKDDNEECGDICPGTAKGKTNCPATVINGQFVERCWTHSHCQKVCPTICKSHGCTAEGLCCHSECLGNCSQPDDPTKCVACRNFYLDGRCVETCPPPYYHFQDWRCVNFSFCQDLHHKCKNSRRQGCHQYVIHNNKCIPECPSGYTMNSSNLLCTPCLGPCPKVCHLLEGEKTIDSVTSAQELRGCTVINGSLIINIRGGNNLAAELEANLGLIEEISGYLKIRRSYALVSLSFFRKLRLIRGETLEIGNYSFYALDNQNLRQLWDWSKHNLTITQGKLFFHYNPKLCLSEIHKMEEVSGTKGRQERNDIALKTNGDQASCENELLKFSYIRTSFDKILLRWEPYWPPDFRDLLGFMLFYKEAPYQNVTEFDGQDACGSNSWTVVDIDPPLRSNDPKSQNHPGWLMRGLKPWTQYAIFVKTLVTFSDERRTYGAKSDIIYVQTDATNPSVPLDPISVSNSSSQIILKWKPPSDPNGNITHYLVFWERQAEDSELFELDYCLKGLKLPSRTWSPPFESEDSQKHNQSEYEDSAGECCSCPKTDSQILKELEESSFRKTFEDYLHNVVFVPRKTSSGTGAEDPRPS
Insulin receptor (Homo sapiens), sequence (P06213 763-1382 limits assumed): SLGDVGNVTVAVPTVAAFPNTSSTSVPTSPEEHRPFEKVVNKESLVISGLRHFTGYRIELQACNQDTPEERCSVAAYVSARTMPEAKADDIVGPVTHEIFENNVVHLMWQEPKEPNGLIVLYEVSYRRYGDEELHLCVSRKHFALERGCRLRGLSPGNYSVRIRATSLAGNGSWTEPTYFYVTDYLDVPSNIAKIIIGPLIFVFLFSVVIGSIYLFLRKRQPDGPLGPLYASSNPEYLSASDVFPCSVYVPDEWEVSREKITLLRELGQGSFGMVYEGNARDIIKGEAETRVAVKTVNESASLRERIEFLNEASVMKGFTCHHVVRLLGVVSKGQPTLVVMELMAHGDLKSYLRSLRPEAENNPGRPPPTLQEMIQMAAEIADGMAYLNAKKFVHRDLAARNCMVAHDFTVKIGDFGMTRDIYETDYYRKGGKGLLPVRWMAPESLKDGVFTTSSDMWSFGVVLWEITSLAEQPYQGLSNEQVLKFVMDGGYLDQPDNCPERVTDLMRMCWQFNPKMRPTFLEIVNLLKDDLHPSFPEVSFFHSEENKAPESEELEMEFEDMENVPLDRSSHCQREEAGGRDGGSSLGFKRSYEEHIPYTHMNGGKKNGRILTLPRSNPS
Serine/threonine-protein kinase Chk1 (Homo sapiens), sequence (O14757 whole entry, the tested form may be a part): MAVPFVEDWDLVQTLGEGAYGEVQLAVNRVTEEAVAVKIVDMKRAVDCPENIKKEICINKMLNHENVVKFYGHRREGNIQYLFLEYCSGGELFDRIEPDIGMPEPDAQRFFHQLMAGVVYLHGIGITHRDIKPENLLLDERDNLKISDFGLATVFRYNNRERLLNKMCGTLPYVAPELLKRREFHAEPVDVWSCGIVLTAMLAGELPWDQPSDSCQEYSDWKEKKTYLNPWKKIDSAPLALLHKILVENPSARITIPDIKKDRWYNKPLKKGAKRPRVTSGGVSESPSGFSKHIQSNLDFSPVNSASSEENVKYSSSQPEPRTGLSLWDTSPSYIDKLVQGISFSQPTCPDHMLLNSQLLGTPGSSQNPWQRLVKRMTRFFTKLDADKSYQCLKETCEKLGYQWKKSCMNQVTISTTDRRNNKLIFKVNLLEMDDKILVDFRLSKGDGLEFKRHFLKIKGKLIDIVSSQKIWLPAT
Mitogen-activated protein kinase 15 (Homo sapiens), sequence (Q8TD08 whole entry, the tested form may be a part): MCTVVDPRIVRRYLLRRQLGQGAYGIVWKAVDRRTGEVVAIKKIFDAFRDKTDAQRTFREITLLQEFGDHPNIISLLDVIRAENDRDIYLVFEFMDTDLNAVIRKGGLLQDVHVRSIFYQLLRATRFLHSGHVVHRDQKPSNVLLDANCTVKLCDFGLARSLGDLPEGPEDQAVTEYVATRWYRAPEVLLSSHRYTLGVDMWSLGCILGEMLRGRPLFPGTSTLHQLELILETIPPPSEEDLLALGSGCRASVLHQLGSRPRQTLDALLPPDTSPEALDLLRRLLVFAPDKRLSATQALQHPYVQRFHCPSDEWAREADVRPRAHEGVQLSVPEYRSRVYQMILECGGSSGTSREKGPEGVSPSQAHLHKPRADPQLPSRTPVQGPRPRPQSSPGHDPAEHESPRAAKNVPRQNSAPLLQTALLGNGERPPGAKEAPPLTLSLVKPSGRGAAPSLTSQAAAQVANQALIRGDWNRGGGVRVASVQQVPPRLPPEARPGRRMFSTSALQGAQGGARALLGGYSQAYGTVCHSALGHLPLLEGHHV

Regarding `COc1ccc(-c2ccc3c(N4CCOCC4)nc(N4C[C@@H](C)O[C@@H](C)C4)nc3n2)cc1CO` [Ku-0063794], the Activity turned out to be 102% in [1]; 88% in data set [2]; 81% in data set [3]; 105% in data set [4]; 86% in data set [5]; 87% in data set [6]. Further, the Activity in the data set with MEF [10] was found to be 46.9%; in the data set on MEF [11] it was 13.3%. The inhibition entry with MEF [7] and at mTORC2 (Homo sapiens) was “Active” each time. Moreover, the inhibition entry in [8] and in data set [9] was “inactive” in each case.

Source of the values: ChEMBL document CHEMBL5678799 (Biochem J, 2009).
